For test [1], the system named is NCI-H23. Kind of test: Down regulation of WNT5A-2 gene expression in human NCI-H23 cells at 500 nM measured after 3 to 24 hrs by qPCR analysis. The test is classed as functional, cell-based. The note with it: time 3-24 hrs. In short, it runs like this:
(§1)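 H23 cells were grown in RPMI-1640 with 10% FBS and plated 48 h before treatment at 170,000 cells/ml. Medium was replaced with fresh medium containing 500 nM JQ1 or matched DMSO, and cells were harvested at 3, 6, 12 and 24 h. Total RNA was extracted with TRIzol and assayed by SYBR qPCR (40 cycles). Expression was normalized to GAPDH and compared with DMSO. There were three biological replicates, each run in duplicate twice.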
(In qPCR the cycle at which signal appears reflects the starting amount.)

The test system of test [2] is NCI-H23. The test can be described thus: Effect in H3K27ac global level in human NCI-H23 cells at 500 nM incubated for 24 hrs by Chip-seq assay. The test is classed as functional, cell-based.
Test [3] concerns NCI-H23. Kind of test: Down regulation of CFLAIR gene expression in human NCI-H23 cells at 500 nM measured after 3 to 24 hrs by qPCR analysis. It counts as functional, cell-based. The note with it: time 3-24 hrs. In short, it runs like this:
as §1

For test [4], the system named is NCI-H23. The test can be described thus: Effect on CTNNB1 gene expression in human NCI-H23 cells at 500 nM measured after 3 to 24 hrs by qPCR analysis. The test is classed as functional, cell-based. The note with it: time 3-24 hrs. In short, it runs like this:
as §1

Test [5] concerns the target Bromodomain-containing protein 2 (Homo sapiens) (UniProt P25440). The note with it: NCI-H23, dose 500.0 nM, time 24.0 hrs.
For test [6], the system named is NCI-H23. Kind of test: Effect in H3K27ac subpopulation level in human NCI-H23 cells at 500 nM incubated for 24 hrs by Chip-seq assay. The test is classed as functional, cell-based.
Test [7] relates to NCI-H23. The test can be described thus: Antiproliferation activity against human NCI-H23 cells assessed as decrease in cell proliferation at 5 to 5000 nM incubated for 24 hrs by Green Apoptosis Assay. The note with it: dose 5-5000 nM. The test is classed as functional, cell-based. In short, it runs like this: (§2)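 RFP-labelled H23 cells were seeded at 8,000 cells/well one day ahead and given JQ1 at 5, 50, 500, 1,000 or 5,000 nM. For apoptosis, Caspase-3/7 Green reagent (DEVD–NucView488) was added with the drug. Plates were imaged hourly for 24 h. Red (proliferating) or green (apoptotic) objects were counted per image and expressed as fold change versus 0 h.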

The subject of test [8] is NCI-H23. The test can be described thus: Effect in H4K5acK8ac global level enhancer region in human NCI-H23 cells at 500 nM incubated for 24 hrs by Chip-seq assay. It counts as functional, cell-based. In short, it runs like this: (§3)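 H23 cells received 500 nM JQ1 or DMSO for 24 h and then underwent formaldehyde crosslinking. For spike-in ChIP-seq, H23 chromatin was mixed with Drosophila chromatin at 400:1 for H4K5acK8ac or 600:1 for BRD2, adding anti-H2Av antibody. Reads were normalized to Drosophila counts, with two biological replicates. Signals were averaged over peaks from untreated cells, and differential H4K5acK8ac peaks were called at FDR <0.05.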

Test [9] has as its system NCI-H23. Kind of test: Effect in H4K5acK8ac global level super enhancer region in human NCI-H23 cells at 500 nM incubated for 24 hrs by Chip-seq assay. The test is classed as functional, cell-based. In short, it runs like this: as §3
Test [10] deals with NCI-H23. Kind of test: Effect in H4K5acK8ac subpopulation level in human NCI-H23 cells at 500 nM incubated for 24 hrs by Chip-seq assay. It counts as functional. In short, it runs like this: as §3
In test [11] the test system is NCI-H23. The test can be described thus: Down regulation of BCL2 gene expression in human NCI-H23 cells at 500 nM measured after 3 to 24 hrs by qPCR analysis. The test is classed as functional, cell-based. The note with it: time 3-24 hrs. In short, it runs like this:
as §1

Test [12] deals with NCI-H23. Kind of test: Induction of apoptosis in human NCI-H23 cells at 5 to 5000 nM incubated for 24 hsr by Green Apoptosis assay. The test is classed as functional, cell-based. The note with it: dose 5-5000 nM, time 24.0 hrs. In short, it runs like this: as §2
Test [13] deals with NCI-H23. The test can be described thus: Down regulation of FOSL1 gene expression in human NCI-H23 cells at 500 nM measured after 3 to 24 hrs by qPCR analysis. It counts as functional, cell-based. The note with it: time 3-24 hrs. In short, it runs like this: as §1
For test [14], the system named is NCI-H23. The test can be described thus: Down regulation of FOSL1 protein expression in human NCI-H23 cells at 500 nM measured after 3 to 24 hrs by […]. It counts as functional, cell-based. The note with it: time 3-24 hrs.
Test [15] deals with NCI-H23. The test can be described thus: Down regulation of BRD2 gene expression in human NCI-H23 cells at 500 nM measured after 3 to 24 hrs by qPCR analysis. The test is classed as functional, cell-based. The note with it: time 3-24 hrs. In short, it runs like this: as §1
Test [16] has as its system NCI-H23. The test can be described thus: Down regulation of BRD4 gene expression in human NCI-H23 cells at 500 nM measured after 3 to 24 hrs by qPCR analysis. The test is classed as functional, cell-based. The note with it: time 3-24 hrs. In short, it runs like this: as §1
Test [17] relates to NCI-H23. The test can be described thus: Down regulation of WNT2 gene expression in human NCI-H23 cells at 500 nM measured after 3 to 24 hrs by qPCR analysis. It counts as functional, cell-based. The note with it: time 3-24 hrs. In short, it runs like this: as §1
Test [18] has as its system NCI-H23. The test can be described thus: Effect in H4K5acK8ac global level Promoter region in human NCI-H23 cells at 500 nM incubated for 24 hrs by Chip-seq assay. The test is classed as functional, cell-based. In short, it runs like this: as §3
Test [19] has as its system NCI-H23. Kind of test: Upregulation of MYC gene expression in human NCI-H23 cells at 500 nM measured after 3 to 24 hrs by qPCR analysis. The note with it: time 3-24 hrs. It counts as functional, cell-based. In short, it runs like this: as §1

SMILES strings stand for the structures. Active and inactive are the calls of the source. The calls are words filed in the database; no cut-off is given here.

As usually defined, the inhibition is the relative decrease from the control value, in per cent. Read a high inhibition as a strong effect.

Sequence of Bromodomain-containing protein 2 (Homo sapiens) (P25440 whole entry, looked up): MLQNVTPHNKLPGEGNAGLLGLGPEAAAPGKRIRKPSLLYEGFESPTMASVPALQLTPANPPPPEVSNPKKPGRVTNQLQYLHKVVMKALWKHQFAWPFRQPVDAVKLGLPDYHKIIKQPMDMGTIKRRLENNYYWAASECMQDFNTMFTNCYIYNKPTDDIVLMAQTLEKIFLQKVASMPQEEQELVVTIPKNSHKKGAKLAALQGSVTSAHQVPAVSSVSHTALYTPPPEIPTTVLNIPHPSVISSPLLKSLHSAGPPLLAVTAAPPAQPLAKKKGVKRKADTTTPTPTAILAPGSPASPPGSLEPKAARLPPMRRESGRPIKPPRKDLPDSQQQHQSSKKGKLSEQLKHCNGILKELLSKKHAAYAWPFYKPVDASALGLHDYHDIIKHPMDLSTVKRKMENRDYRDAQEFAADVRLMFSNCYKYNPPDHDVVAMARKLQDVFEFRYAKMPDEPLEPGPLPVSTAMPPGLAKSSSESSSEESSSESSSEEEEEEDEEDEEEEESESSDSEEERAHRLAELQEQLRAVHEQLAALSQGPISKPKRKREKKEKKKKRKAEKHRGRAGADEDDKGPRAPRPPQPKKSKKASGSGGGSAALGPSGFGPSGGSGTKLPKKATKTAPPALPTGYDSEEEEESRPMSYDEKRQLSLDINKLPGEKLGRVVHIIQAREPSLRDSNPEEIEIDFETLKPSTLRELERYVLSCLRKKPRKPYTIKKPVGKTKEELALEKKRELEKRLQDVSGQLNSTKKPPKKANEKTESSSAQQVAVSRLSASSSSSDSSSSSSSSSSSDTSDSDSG

Regarding `Cc1sc2c(c1C)C(c1ccc(Cl)cc1)=N[C@@H](CC(=O)OC(C)(C)C)c1nnc(C)n1-2`, the result in test [1], in [3], in test [4], in [6], in [7] and in test [11] was Active. For the same compound, the outcome in test [12], in [13], in [14], in test [17] and in test [19] was Active. Besides, the outcome in test [2], in test [8], in test [9], in test [15], in [16] and in test [18] was inactive. Besides, in test [5], the inhibition is 100%. The “fold change (FC)” value in test [10] is reported as 2.

These data come from ChEMBL document CHEMBL5712900, “JQ1 affects BRD2-dependent and independent transcription regulation without disrupting H4-hyperacetylated chromatin states” (2018).
